Data as given in ChEMBL document CHEMBL1145112, “Pyrazolo[4,3-e]-1,2,4-triazolo[1,5-c]pyrimidine derivatives as adenosine receptor antagonists. Influence of the N5 substituent on the affinity at the human A 3 and A 2B adenosine receptor subtypes: a molecular modeling investigation” (J Med Chem, 2003).

Legend:
Adenosine receptor A2b [1] = molecular target: T1, Adenosine receptor A2b (Homo sapiens, UniProt P29275); experiment: Displacement of [3H]DPCPX from human adenosine A2B receptor expressed in HEK293 cells; format: cell-based
T1 sequence (P29275 whole entry): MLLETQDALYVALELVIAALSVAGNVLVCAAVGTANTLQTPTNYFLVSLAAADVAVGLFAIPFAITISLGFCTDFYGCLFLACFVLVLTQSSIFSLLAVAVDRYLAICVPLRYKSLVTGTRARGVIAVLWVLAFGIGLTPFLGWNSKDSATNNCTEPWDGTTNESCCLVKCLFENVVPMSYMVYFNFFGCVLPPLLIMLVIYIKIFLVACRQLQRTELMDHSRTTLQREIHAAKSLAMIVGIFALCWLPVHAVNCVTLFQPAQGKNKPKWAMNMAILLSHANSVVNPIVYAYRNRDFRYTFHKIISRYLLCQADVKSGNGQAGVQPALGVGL
Summary of the method: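 Competition run 60 min at 25 °C in 50 mM Tris-HCl, 10 mM MgCl2, 1 mM EDTA, 0.1 mM […], pH 7.4, with 2 IU/mL adenosine deaminase. Assays held 40 nM [3H]-DPCPX, membranes (20 μg protein/assay) and at least six to eight compound concentrations. Nonspecific binding was set with 100 μM NECA. Filtered on GF/B and counted. n = 3–6, mean ± SEM.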

[2] = molecular target: Adenosine receptors; A2b & A3 (Homo sapiens) (UniProt P29275+P0DMS8); experiment: Relative inhibitory activity against adenosine A3 receptors and A2B receptors; format: protein assay
Adenosine receptor A2b [3] = molecular target: T1, Adenosine receptor A2b; experiment: Inhibitory activity against NECA stimulated cAMP accumulation in CHO cells expressing human adenosine A2B receptor; format: functional, cell-based
Summary of the method: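 Transfected CHO cells (1 × 10^6/assay) in pH 7.4 saline/HEPES/glucose medium with 2 IU/mL adenosine deaminase and Ro 20-1724 (phosphodiesterase inhibitor), preincubated 10 min at 37 °C. Antagonism of 100 nM NECA-stimulated cAMP was measured. Reaction stopped with cold 6% TCA, then ether extraction. cAMP was quantified by competitive binding with [3H]-cAMP and beef adrenal binding protein (150 min, 4 °C), with charcoal separation and scintillation counting.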

[4] = molecular target: Adenosine receptors; A1 & A2b (Homo sapiens) (UniProt P30542+P29275); experiment: Relative inhibitory activity against adenosine A1 and A2B receptors; format: protein assay
Adenosine receptor A1 = molecular target: T2, Adenosine receptor A1 (Homo sapiens, UniProt P30542); experiment: Displacement of [3H]DPCPX from human Adenosine A1 receptor expressed in CHO cells; format: cell-based
T2 sequence (P30542 whole entry): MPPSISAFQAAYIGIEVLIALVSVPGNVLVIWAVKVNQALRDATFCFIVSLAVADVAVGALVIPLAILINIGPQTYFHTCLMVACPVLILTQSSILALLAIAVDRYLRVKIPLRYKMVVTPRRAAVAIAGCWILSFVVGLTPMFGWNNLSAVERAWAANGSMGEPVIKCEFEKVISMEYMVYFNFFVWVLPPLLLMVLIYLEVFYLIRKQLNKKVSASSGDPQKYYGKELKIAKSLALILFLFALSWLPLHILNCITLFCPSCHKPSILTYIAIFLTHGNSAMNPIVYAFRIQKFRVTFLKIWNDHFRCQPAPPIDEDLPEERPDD
Summary of the method: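 Membranes from the transfected cells in 50 mM Tris-HCl, pH 7.4, incubated 120 min at 25 °C with 1 nM [3H]-DPCPX (50 μg protein/assay) and at least six to eight test concentrations. Nonspecific binding was set with 10 μM CHA. Bound and free ligand were separated by GF/B filtration, then scintillation counted. n = 3–6, mean ± SEM.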

Adenosine receptor A2a = Adenosine receptor A2a (Homo sapiens, UniProt P29274); experiment: Displacement of [3H]ZM-241385 from human adenosine A2A receptors expressed in HEK293 cells; format: cell-based
Adenosine receptor A2a, sequence (P29274 whole entry): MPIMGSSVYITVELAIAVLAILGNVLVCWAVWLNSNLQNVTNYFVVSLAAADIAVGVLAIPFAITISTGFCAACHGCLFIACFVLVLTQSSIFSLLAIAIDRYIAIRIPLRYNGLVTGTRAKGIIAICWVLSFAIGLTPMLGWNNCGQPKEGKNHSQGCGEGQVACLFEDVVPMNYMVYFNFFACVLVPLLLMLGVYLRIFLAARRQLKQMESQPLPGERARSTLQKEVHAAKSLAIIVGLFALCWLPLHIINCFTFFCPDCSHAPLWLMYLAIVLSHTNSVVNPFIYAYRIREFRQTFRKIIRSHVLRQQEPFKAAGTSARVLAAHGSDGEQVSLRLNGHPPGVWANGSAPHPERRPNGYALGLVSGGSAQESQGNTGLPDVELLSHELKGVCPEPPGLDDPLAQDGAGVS

Adenosine receptor A3 = molecular target: T3, Adenosine receptor A3 (Homo sapiens, UniProt P0DMS8); experiment: Displacement of [3H]MRE3008-F20 from human A3 receptors expressed in HEK293 cells; format: cell-based
T3 sequence (P0DMS8 whole entry): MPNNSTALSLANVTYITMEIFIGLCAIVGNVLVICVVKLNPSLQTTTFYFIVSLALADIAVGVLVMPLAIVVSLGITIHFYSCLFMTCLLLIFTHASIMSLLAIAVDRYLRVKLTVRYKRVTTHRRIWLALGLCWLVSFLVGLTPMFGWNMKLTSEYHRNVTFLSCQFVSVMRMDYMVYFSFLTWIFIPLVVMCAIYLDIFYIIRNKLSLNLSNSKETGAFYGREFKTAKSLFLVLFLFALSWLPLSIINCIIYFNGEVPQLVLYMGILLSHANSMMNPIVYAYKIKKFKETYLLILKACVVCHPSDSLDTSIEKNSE
Summary of the method: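 Duplicate competition tubes: 1 nM [3H]-MRE3008-F20 in 50 mM Tris-HCl, 10 mM MgCl2, pH 7.4, membranes (50 μg protein/assay) and at least six to eight ligand concentrations, incubated 120 min at 4 °C. Nonspecific binding was set with 1 μM unlabeled MRE3008-F20. Bound radioactivity was collected on GF/B filters and counted.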

SMILES	Ki (Adenosine receptor A2b [1]) [nM]	Ratio [2]	IC50 (Adenosine receptor A2b [3]) [nM]	Ratio [4]	Ki (Adenosine receptor A1) [nM]	Ki (Adenosine receptor A2a) [nM]	Ki (Adenosine receptor A3) [nM]
O=C(Cc1ccccc1)Nc1nc2nn(CCCc3ccccc3)cc2c2nc(-c3ccco3)nn12	40	3	250	1.9	75	60	
CC(C)CCn1cc2c(nc(NC(=O)COc3ccccc3)n3nc(-c4ccco4)nc23)n1	25	2	150	2.2	55	38	50
CC(C)CCn1cc2c(nc(NC(=O)Cc3cccc4ccccc34)n3nc(-c4ccco4)nc23)n1	28	7.7	170	5.07	142	42	215
O=C(Cc1cccc2ccccc12)Nc1nc2nn(CCCc3ccccc3)cc2c2nc(-c3ccco3)nn12	20	15	110	55	1100	800	300
O=C(COc1ccccc1)Nc1nc2nn(CCc3ccccc3)cc2c2nc(-c3ccco3)nn12	22	13.6	130	0.9	20	40	300
O=C(Cc1cccc2ccccc12)Nc1nc2nn(CCc3ccccc3)cc2c2nc(-c3ccco3)nn12	30	4	180	3	90	55	120
O=C(COc1ccccc1)Nc1nc2nn(CCCc3ccccc3)cc2c2nc(-c3ccco3)nn12	25	1.6	140	2	50	45	40
Cn1cc2c(nc(NC(=O)Nc3ccccc3)n3nc(-c4ccco4)nc23)n1		0.0007		2.67			

Next, values leading:

Ki (Adenosine receptor A2b [1]) [nM]	Ratio [2]	IC50 (Adenosine receptor A2b [3]) [nM]	Ratio [4]	Ki (Adenosine receptor A1) [nM]	Ki (Adenosine receptor A2a) [nM]	Ki (Adenosine receptor A3) [nM]	SMILES
35	1.3	210	3.4	120	60	45	O=C(Cc1ccccc1)Nc1nc2nn(CCc3ccccc3)cc2c2nc(-c3ccco3)nn12
			0.2				Nc1nc2nn(CCc3ccccc3)cc2c2nc(-c3ccco3)nn12
31	2.6	190	6.4	200	57		CC(C)CCn1cc2c(nc(NC(=O)Cc3ccccc3)n3nc(-c4ccco4)nc23)n1
	0.05		4.2				Cn1cc2c(nc(NC(=O)Cc3ccccc3)n3nc(-c4ccco4)nc23)n1
